Data set [1] relates to A549 nonsmall cell lung cancer cell line. Put plainly: CellTiter-Glo viability assay, A549 cells. The data set is classed as cell-based. Conditions: Homo sapiens, A549, read-out: Inhibition % @ 100 μM A549. Put shortly:
(§1)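 Cells plated at 1250/well in serum-free medium (F12 for CHO-K1 and A549, DMEM for M14). Compounds given as 10-point 1:3 dilution series starting at 300 µM before addition, with gefitinib as assay control. Incubated 72 h at 37 °C, 5% CO2. CellTiter-Glo added, 15 min at room temperature, luminescence read. Normalized to media-only (0%) and 1% DMSO-treated cells (100%). Percent inhibition is the mean of three experiments ± SD.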
A general note: Cellular ATP, detected with luciferase, serves as a proxy for viable cell number.

The next data set relates to M14 melanoma cell line. Put plainly: CellTiter-Glo viability assay, M14 cells. The data set is classed as cell-based. In outline:
as §1

For the next data set, the target named is T1, HDAC6 (Homo sapiens, UniProt Q9UBN7).
T1 sequence (Q9UBN7 1-1215): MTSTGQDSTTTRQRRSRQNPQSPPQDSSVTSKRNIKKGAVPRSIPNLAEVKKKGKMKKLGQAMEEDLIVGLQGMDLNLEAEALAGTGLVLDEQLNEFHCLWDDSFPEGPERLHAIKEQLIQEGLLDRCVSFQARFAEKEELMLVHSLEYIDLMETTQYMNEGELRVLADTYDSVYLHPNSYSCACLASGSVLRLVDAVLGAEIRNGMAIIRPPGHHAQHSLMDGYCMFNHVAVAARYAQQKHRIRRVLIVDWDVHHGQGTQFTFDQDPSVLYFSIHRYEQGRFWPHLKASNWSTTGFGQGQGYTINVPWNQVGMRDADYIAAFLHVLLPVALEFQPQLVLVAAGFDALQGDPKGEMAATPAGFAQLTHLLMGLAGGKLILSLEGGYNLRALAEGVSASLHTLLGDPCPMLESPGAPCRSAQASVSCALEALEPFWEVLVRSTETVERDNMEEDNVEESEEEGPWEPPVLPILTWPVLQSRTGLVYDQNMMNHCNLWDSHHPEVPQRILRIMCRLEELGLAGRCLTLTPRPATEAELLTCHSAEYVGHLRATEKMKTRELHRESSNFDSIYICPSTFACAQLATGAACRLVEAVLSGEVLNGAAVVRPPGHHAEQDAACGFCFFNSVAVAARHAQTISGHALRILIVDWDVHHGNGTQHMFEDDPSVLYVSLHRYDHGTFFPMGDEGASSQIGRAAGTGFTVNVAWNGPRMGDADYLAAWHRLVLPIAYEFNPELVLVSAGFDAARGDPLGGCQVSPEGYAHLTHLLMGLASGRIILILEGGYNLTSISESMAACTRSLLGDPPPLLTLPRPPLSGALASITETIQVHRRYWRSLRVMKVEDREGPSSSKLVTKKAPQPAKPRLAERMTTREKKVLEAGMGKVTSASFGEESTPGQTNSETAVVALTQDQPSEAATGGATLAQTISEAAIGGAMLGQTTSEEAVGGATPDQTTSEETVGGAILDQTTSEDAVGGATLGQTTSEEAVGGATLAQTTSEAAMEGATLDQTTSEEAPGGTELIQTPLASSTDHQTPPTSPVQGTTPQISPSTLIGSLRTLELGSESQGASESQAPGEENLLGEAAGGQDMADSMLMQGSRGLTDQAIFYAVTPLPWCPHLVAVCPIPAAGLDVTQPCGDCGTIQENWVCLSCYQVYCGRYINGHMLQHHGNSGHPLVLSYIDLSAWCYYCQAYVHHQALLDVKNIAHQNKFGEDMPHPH
The experiment in a line: HDAC inhibition, HDAC6. The data set is classed as biochemical. Conditions: up to 100 μM, data not shown.

A further data set addresses HDAC1 (Homo sapiens, UniProt Q13547). The experiment in a line: HDAC inhibition, HDAC1. The data set is classed as biochemical. As to conditions: up to 100 μM, data not shown.
For another data set, the system named is M14 cells. The experiment in a line: ApoTox-Glo triplex assay. The data set is classed as cell-based. Conditions: for cytotoxicity response / effect on cell viability (live cell protease): early time point (4 h); for time of caspase activity spike: time points 4, 24, 48, 72 h. Put shortly:
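M14 #5 cells, 1250/well in serum-free DMEM, preincubated 4 h at 37 °C, 5% CO2. Compounds (1:3 serial dilutions) incubated 4, 24, 48 and 72 h alongside ionomycin, terfenadine and panobinostat controls. Viability/cytotoxicity reagent (400 µM GF-AFC, 400 µM bis-AAF-R110 in reagent) 30 min at 37 °C; fluorescence Ex400/Em505 (live-cell protease) and Ex485/Em520 (dead-cell protease). Then Caspase-Glo 3/7, 30 min at room temperature, luminescence.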

The target in another data set is HDAC2 (Homo sapiens, UniProt Q92769). The experiment in a line: HDAC inhibition, HDAC2. The data set is classed as biochemical. As to conditions: up to 100 μM, data not shown.
Data set [2] concerns SKMEL-28 melanoma cell line. Put plainly: Hexosaminidase viability assay, SKMEL-28. The format is cell-based. Conditions: Homo sapiens, SK-MEL-28, read-out: IC50 SKMEL-28, text. In outline: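 Cells in 96-well plates grown overnight, then treated 48 h with compound at 0–50 µM. Wells washed with PBS. Hexosaminidase substrate added for 30 min at 37 °C, followed by developer; absorbance read at 405 nm. Percent viability = (treated absorbance/control absorbance) × 100.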

In data set [3] the test system is melanoma cells with mutated Q61LNRAS and wild-type BRAF (M202 and M207). As to conditions: up to 10 μM; cited from earlier work.

Each structure is given as a SMILES string.

Sequence of HDAC1 (Q13547 whole entry, species assumed): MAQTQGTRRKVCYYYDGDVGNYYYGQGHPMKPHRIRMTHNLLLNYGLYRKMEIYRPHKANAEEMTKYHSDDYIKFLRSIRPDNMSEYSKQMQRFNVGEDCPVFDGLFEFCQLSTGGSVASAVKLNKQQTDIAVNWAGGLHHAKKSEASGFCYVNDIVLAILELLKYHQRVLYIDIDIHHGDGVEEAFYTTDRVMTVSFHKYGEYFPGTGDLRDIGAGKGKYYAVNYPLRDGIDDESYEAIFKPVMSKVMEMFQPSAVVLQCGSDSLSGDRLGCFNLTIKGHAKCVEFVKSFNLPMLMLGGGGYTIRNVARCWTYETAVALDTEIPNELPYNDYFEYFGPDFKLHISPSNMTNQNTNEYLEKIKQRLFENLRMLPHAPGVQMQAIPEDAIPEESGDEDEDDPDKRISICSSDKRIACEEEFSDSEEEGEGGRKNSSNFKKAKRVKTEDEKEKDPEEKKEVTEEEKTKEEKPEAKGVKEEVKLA
Sequence of HDAC2 (Q92769 whole entry): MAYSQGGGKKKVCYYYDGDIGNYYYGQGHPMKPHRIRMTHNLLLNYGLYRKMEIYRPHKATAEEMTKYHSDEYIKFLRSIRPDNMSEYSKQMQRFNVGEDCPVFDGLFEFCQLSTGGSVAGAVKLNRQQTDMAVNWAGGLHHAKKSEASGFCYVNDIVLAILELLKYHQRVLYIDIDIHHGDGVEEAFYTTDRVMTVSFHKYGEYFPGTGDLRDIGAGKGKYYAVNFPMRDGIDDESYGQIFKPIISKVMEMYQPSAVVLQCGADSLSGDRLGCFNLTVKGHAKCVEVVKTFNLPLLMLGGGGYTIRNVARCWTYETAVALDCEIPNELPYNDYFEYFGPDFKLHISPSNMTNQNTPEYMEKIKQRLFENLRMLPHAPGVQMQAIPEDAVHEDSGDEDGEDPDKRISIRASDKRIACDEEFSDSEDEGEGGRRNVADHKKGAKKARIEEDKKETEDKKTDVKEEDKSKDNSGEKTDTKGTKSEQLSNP

As a reminder, the inhibition is the share of the control response that was lost under treatment. Regarding `CCC[C@@H]1CNC(=O)C(=O)N1C[C@@H]1CCCN1C[C@H](Cc1ccc(O)cc1)N1C[C@@H](Cc2ccc(O)cc2)N(CC(CC)c2ccccc2)C(=O)C1=O` (some centres unmarked) [Compound 2], the inhibition at 100 µM stood at 0% in data set [1] and 14 ± 3% with M14 melanoma cell line (Homo sapiens, M14, read-out: Inhibition % @ 100 μM M14).
As for `O=C1NC[C@H](Cc2ccccc2)N(C[C@@H]2CCCN2C[C@@H](CC2CCCCC2)N2C[C@H](Cc3ccc(O)cc3)N(CCc3ccccc3)C(=O)C2=O)C1=O` [Compound 2155-14], the HDAC6 inhibition entry on HDAC6 is listed as “lack of HDAC inhibition”. Besides, in the data set with M14 melanoma cell line (100 μM), the “inhibition of M14 cell viability at highest tested concentration” value was “not able to inhibit M14 cell viability fully”. The HDAC1 inhibition result on HDAC1 is “lack of HDAC inhibition”. In the data set on M14 cells, the cytotoxicity response result was “no markers for apoptosis and cytotoxicity”; the “effect on cell viability (live cell protease)” value (shortened to “effect on cell viability”) is “no effect on cell viability”; the “time of caspase activity spike” value turned out to be 24 h. Moreover, the HDAC2 inhibition result on HDAC2 was “lack of HDAC inhibition”.
Consider `CCC[C@H]1CNC(=O)C(=O)N1C[C@@H]1CCCN1C[C@@H](CC1CCCCC1)N1C[C@H](Cc2ccc(O)cc2)N(CCc2ccccc2)C(=O)C1=O` [Compound 2155-17], for which, in the data set on M14 melanoma cell line (ratio of IC50), the “selectivity for M14 over A549 cells” value is “approximately 5 fold” and the “selectivity for M14 over CHO-K1 cells” value is “more than 10 fold”.
What is called IC50 is the point on the concentration scale where inhibition reaches its midpoint. As to `O=C1NC[C@H](Cc2ccccc2)N(C[C@@H]2CCCN2C[C@H](Cc2ccccc2)N2C[C@H](Cc3ccc(O)cc3)N(CCC34CC5CC(CC(C5)C3)C4)C(=O)C2=O)C1=O` [Compound 2155-18], the HDAC6 inhibition entry at HDAC6 was “lack of HDAC inhibition”. For the same compound, the half-maximal inhibitory concentration (IC50) in the data set with M14 melanoma cell line (Homo sapiens, M14, read-out: IC50 M14, Table 3, mean of three ± SD) was 890 ± 70 nM; in data set [2] it was 890 ± 70 nM. Moreover, the HDAC1 inhibition result at HDAC1 is listed as “lack of HDAC inhibition”. Besides, the HDAC2 inhibition result on HDAC2 is reported as “lack of HDAC inhibition”.
In the case of `C[C@H](CCC(=O)O)C[C@H](C)C[C@H](C)C(=O)/C=C(\O)[C@H](C)C[C@H](C)C/C=C/[C@@H](C)[C@@H](O)[C@@H](C)[C@@H](O)C[C@@H]1CC[C@@](C)([C@H]2CC[C@@](C)([C@@H](C)O)O2)O1` [ionomycin], in the data set on M14 cells, the cytotoxicity response entry was “strong cytotoxicity response”, the “effect on cell viability” value is “dose-dependent loss of viability” and the “time of caspase activity spike” value is “did not induce a spike in caspase activity”.
Turning to `Cc1[nH]c2ccccc2c1CCNCc1ccc(/C=C/C(=O)NO)cc1` [panobinostat], in the data set on M14 cells, the cytotoxicity response result is on record as “no effect”, the “effect on cell viability” value is listed as “no effect” and the “time of caspase activity spike” value was 24 to 48 h.
Consider `CC(C)(C)c1ccc(C(O)CCCN2CCC(C(O)(c3ccccc3)c3ccccc3)CC2)cc1` (centres unmarked) [terfenadine], for which, in the data set on M14 cells, the cytotoxicity response entry was “cytotoxicity spike”, the “effect on cell viability” value is reported as “early loss of cell viability” and the “time of caspase activity spike” value lay in the range of 4 to 24 h.
As to `CCCS(=O)(=O)Nc1ccc(F)c(C(=O)c2c[nH]c3ncc(-c4ccc(Cl)cc4)cc23)c1F` [vemurafenib], the “activity against M202 and M207 melanoma cells” value in data set [3] was “inactive”.

The values are drawn from article PMC3983399 (Journal of Medicinal Chemistry, 2014).
